In the library only some 3.4% were active in any assay of this set; here they are far more common.
ANO1 block: blocks the mouse calcium-activated chloride channel TMEM16A; HEK293 TMEM16A/YFP iodide influx fluorescence, ionomycin; normalized B-score (activity score, 25-100; higher = stronger inhibition) at 10 µM; 310,000 compounds, 1.2% hits; AID 588511;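 active = ratio plate-corrected score three or more library SD toward inhibition, starting fluorescence score within five deviations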;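 note: score derived from kinetic fluorescence span divided by baseline fluorescence per well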
m5-HT2A agonist: activates the mouse 5-HT2A serotonin receptor | P35363 | CHO-K1 mHTR2A beta-arrestin complementation, luminescence; percent of 30 µM serotonin response | activation, % at 7.6 µM | 360,000 compounds, 0.66% hits | AID 624169;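 active = activation above a run cutoff, the mean activation of all tested compounds plus 3 SD, cut at about 14% in these data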;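 note: 0% = plate median of compound wells and 100% = 30 µM serotonin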
beta cell repl: induces beta-cell replication in MIN6 cells. MIN6 cells proliferation, ATPlite luminescence, 48 h; cells starved in 0.2% serum; 100% = growth in 10% serum. proliferation, % at 10 µM. 330,000 compounds, 0.29% hits. AID 2380;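 active = compounds whose signal lies at least 3.5 SD above the mean of all wells on their plate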;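 note: 0% = DMSO-treated cells in low-serum medium and 100% = 10% serum control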
MC4R antagonist: antagonists of human melanocortin 4 receptor (MC4R) | inhibition, % at 6.5 µM | P32245 | MC4R-expressing cells, MTII-stimulated cAMP, LANCE TR-FRET | 360,000 compounds, 0.48% hits | AID 540295;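 active = inhibition above its plate's cutoff, the mean of tested wells on that plate plus 3 SD, cut at about 29% in these data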;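 note: 0% = Melanotan II alone and 100% = Melanotan II plus saturating MCL0020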
Target sequence (P32245 whole entry, looked up): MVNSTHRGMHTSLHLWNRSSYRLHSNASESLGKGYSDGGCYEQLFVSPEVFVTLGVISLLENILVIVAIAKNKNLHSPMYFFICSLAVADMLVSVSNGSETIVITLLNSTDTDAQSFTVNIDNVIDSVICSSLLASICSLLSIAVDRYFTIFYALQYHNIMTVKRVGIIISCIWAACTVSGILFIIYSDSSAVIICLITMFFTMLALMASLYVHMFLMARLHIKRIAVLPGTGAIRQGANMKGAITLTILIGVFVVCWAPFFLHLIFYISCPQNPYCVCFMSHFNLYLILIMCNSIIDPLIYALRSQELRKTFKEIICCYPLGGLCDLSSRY
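Assay system: U2OS cells stably expressing human melanocortin 4 receptor (MC4R) / Dosing: 6.5 µM / Timing: compound 30 min, challenge 1 h, detection 1 h / Measured by: Eu-cAMP/anti-cAMP TR-FRET, emission 671 nm / Replicates: singlicate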
ANO1 activ: activates or potentiates the mouse TMEM16A chloride channel; Q8BHY3; HEK293 TMEM16A/YFP-H148Q/I152L, iodide quench fluorescence; stronger effect = lower value; B-score at 10 µM; 340,000 compounds, 0.3% hits; AID 623877;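 active = fluorescence-ratio B-score plate-corrected deviation score at least 3 library SD below zero, with starting fluorescence score within 5 deviations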;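 note: channel opened by trigger with iodide after compound preincubation; score built on the fluorescence ratio of max minus min over baseline; more negative score means more quench and so TMEM16A activation or potentiation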
MC4R barr agon: agonists of human melanocortin 4 receptor (MC4R) beta-arrestin | P32245 | U2OS MC4R beta-arrestin complementation, luminescence; percent of melanotan II response, DMSO zero | activation, % at 8.9 µM | 360,000 compounds, 0.98% hits | AID 540308;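 active = activation above a per-plate cutoff, the mean activation of sample wells on that plate plus 3 SD, cut at about 8% in these data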
An asterisk follows results filed as active; i = inactive; x = no result shown.

SMILES	ANO1 block	m5-HT2A agonist	beta cell repl	MC4R antagonist	ANO1 activ	MC4R barr agon
CCN(CC)S(=O)(=O)c1cc(C(=O)Nc2cccnc2)ccc1Cl	i	0	1	1	i	-1
CCCNC(=O)c1ccccc1NS(=O)(=O)c1ccc(OC)c(OC)c1	i	3	-2	9	i	0
Cc1cc(C)cc(OCC(O)CN2CCN(C(=O)c3ccco3)CC2)c1 (stereo unspecified)	i	4	-5	-2	i	-1
C/C(=N\NC(=O)c1ccc(CN2CCc3ccccc3C2)cc1)c1ccccc1O	100*	-1	-6	-8	i	-3
Cc1cccc(N2CCN(Cc3cc(=O)n4ccsc4n3)CC2)c1C	i	-8	0	10	-14*	0
O=C(NCC1OCCc2ccccc21)c1ccc(NC(=O)c2ccccc2Cl)cc1 (stereo unspecified)	i	-3	-1	4	i	-1
CCN(CC)c1ccc(C=C2SC(=S)NC2=O)cc1	x	-3	x	10	-5.1*	-3
CCCc1c(-c2ccc(O)cc2)nn(-c2ccc(O)cc2)c1-c1ccc(O)cc1	100*	-2	-7	-1	i	5
COC(=O)c1ccc(NC(=O)CN(C)S(=O)(=O)c2ccc(OC)c(C)c2)cc1	i	-1	1	0	i	8.3*
C=CCn1c(SCC(=O)Nc2nccs2)nnc1-c1cc2cccc(OC)c2o1	i	4	0	1	i	9.3*
CCc1nc(SCc2nc3ccccc3[nH]2)c2oc3ccccc3c2n1	25*	-2	-5	-3	i	-2
COc1ccc(OC)c(/C=C2\SC(N3CCCC(C)C3)=NC2=O)c1 (stereo unspecified)	100*	0	-2	3	i	0
O=[N+]([O-])c1ccc(NC(=S)NCc2ccc(F)cc2)cc1	25*	-8	-4	9	-5*	1
COc1ccc(CC(=O)NC2CCS(=O)(=O)C2)cc1 (stereo unspecified)	i	-1	-2	19	i	-3
Cc1c(NC(=S)NC(=O)c2ccc(-c3ccc(Cl)cc3)o2)cccc1C(=O)O	i	3	-4	22	i	2
O=S(=O)(c1ccc(Br)cc1F)N1CCCCC1CCO (stereo unspecified)	x	5	x	-6	x	-1
CCOC(=O)C1CCCN(C(=O)c2ccc(-c3ccc([N+](=O)[O-])cc3)o2)C1 (stereo unspecified)	i	1	-7	16	i	-7
CC(C)(C)n1nc2c(c1NC(=O)COc1ccc(Cl)cc1)CS(=O)(=O)C2	i	2	2	10	i	-2
COc1ccccc1N1CCN(C(=O)C2CCCN(S(=O)(=O)c3ccc4c(c3)CCCN4C(C)=O)C2)CC1 (stereo unspecified)	25*	-5	-3	6	i	-1
C/C(=N/NS(=O)(=O)c1ccc(Cl)cc1)c1cccc(O)c1	i	-1	1	0	i	-1
O=[N+]([O-])c1ccc(CSc2nc3ccccc3o2)cc1	i	0	0	3	i	0
CC(NC(=O)C1CCC(CNS(=O)(=O)c2ccccc2)CC1)c1ccccc1 (stereo unspecified)	i	2	-4	13	i	-1
CC1(c2ccccc2)CC(C)(C)N2C(=O)C3(C(C#N)=C(N)Oc4cc(O)ccc43)c3cccc1c32 (stereo unspecified)	i	34*	-6	16	i	6
CC1=NN(C(N)=S)C(=O)C1N=Nc1c(Br)cc(Br)cc1Br (stereo unspecified)	100*	10	-4	1	i	-2
CCNC(=O)C1CCCN(C(=O)c2cc(C)oc2C)CC1 (stereo unspecified)	x	0	x	11	x	-1
SMILES	ANO1 block	m5-HT2A agonist	beta cell repl	MC4R antagonist	ANO1 activ	MC4R barr agon
CC(C)(C)c1cc(O)c(C(C)(C)C)cc1O	100*	x	-6	x	x	x
Cc1nc2ccc(NS(=O)(=O)c3ccccc3Cl)cc2s1	x	6	-4	1	i	-1
CCCCN(Cc1ccco1)C(=O)c1cc2c(=O)[nH]c3ccc(C)cc3c2s1	i	3	-5	8	i	36*
O=C(NCCOc1ccc(F)cc1)c1ccccc1SCc1ccccc1	25*	-7	-5	3	i	0
Cc1ccc(O)c(C2=NNC(O)(C(F)(F)F)C2)c1 (stereo unspecified)	25*	9	0	-1	i	2
CCOC(=O)C1=C(CSc2nccn2C)NC(=O)NC1c1ccc2c(c1)OCO2 (stereo unspecified)	i	-1	-3	4	i	9.2*
O=C(/C=C/c1cccc(C(F)(F)F)c1)NNC(=O)c1ccncc1	x	2	-6	-3	i	-3
N/C(=N\OC(=O)c1ccc([N+](=O)[O-])cc1)c1cccnc1	i	-3	-2	-2	i	-3
Cc1ccccc1OCCn1ccnc1	i	-5	3	-5	i	-1
Cc1cc(C)n2nc(N)c(N=Nc3ccc4c(c3)OCO4)c2n1	i	-2	-3	-16	i	8.6*
CCOc1cc(C2c3c(oc4ccccc4c3=O)C(=O)N2c2nccs2)ccc1O (stereo unspecified)	i	2	2	-4	i	9.5*
O=C(CSc1cn[nH]n1)Nc1cccc(C(F)(F)F)c1	i	-6	-1	6	i	0
C/C(CC(=O)Nc1cccc(Cl)c1Cl)=N\NC(=O)C(=O)N1CCCC1	i	2	-6	9	i	-1
O=S(=O)(c1cccs1)N1CCN(CC(O)COc2cc(Cl)ccc2Cl)CC1 (stereo unspecified)	25*	0	-4	1	-14*	3
CCOC(=O)[C@@H]1[C@H]2COc3ccccc3[C@H]2N2C(=O)N(c3cccc(C)c3)C(=O)[C@]12C	x	0	-3	2	i	-1
CCOc1cc(/C=C2\COc3ccccc3C2=O)cc(Br)c1OCC(=O)N(C)C	i	-3	-4	17	i	-3
CSc1ncccc1C(=O)OCC(=O)c1ccccc1Br	i	-6	-1	-1	-23*	0
COc1cc2nc(CN3CCN(S(=O)(=O)c4ccc(Cl)cc4)CC3)[nH]c(=O)c2cc1OC	i	4	1	2	-39*	-2

Screening results deposited in PubChem by several laboratories.
